For eleven compounds, IC50 and Adhesion results are on record in ChEMBL document CHEMBL1134773, “Design and synthesis of potent and selective alpha(4)beta(7) integrin antagonists” (J Med Chem, 2001).

The target of one experiment is T1, Integrin alpha-4/beta-7 (Homo sapiens, UniProt P13612+P26010).
T1 sequence (P13612 whole entry): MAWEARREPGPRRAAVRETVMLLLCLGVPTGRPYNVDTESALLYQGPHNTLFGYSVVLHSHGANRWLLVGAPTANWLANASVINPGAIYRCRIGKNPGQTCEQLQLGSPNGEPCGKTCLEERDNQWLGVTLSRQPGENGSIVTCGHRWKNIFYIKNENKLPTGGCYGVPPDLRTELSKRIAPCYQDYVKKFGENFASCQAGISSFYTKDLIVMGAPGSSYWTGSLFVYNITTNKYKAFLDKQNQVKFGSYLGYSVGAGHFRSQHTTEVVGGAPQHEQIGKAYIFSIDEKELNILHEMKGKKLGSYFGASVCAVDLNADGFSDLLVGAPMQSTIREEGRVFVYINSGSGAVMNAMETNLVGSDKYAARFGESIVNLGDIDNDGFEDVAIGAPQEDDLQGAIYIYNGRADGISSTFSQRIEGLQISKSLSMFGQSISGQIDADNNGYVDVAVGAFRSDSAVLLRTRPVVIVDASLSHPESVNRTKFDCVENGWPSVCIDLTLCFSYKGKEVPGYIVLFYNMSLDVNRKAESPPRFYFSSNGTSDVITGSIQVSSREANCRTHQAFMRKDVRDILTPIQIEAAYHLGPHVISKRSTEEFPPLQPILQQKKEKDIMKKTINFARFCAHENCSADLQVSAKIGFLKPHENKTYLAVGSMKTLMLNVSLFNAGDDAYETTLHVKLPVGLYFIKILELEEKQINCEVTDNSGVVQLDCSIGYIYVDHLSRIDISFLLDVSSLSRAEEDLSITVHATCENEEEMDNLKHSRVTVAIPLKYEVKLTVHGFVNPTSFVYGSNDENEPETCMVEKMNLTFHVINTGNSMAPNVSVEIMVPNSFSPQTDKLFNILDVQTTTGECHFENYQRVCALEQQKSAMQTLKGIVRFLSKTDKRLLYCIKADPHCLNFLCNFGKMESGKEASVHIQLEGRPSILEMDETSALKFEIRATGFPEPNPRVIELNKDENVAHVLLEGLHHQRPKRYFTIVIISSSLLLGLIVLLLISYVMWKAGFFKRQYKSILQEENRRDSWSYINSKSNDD
T1 sequence (P26010 whole entry): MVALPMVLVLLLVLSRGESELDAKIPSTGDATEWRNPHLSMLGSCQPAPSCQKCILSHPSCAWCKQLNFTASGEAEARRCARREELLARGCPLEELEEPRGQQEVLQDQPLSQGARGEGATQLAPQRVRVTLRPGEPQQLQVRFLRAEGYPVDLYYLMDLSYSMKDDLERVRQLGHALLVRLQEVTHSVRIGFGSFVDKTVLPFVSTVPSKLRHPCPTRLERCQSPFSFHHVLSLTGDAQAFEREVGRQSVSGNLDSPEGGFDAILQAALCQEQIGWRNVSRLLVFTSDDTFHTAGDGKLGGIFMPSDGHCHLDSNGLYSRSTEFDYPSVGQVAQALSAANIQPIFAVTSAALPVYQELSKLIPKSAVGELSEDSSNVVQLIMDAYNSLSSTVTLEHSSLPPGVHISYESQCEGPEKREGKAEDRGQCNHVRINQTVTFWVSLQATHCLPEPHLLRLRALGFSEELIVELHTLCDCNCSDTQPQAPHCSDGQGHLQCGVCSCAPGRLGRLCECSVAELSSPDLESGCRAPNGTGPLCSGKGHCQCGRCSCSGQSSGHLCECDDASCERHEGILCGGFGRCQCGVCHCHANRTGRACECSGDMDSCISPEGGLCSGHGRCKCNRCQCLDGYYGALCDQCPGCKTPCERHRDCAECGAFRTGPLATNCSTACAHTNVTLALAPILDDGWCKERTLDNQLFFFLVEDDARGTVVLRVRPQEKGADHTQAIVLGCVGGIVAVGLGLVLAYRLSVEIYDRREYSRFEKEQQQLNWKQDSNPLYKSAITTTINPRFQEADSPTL
Briefly: Inhibition of alpha-4-beta-7/MAdCAM interactions. It is filed as protein-complex assay. In a few lines:
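Plates carried anti-human IgG capture antibody, then 100 ng MAdCAM-Ig (30 min, room temperature), then were blocked 1 h at 37 °C. H33342-labelled 38-β7 cells (8×10^5/mL, Ca2+/Mg2+ 1.0 mM) were preincubated 10 min at 37 °C with peptide. They adhered 30 min at 37 °C, and unbound cells were spun off inversely at 50g. Values are mean ± SD of ≥3 experiments.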

In experiment [1] the target is Integrin alpha-4/beta-1 (Homo sapiens) (UniProt P05556+P13612). Briefly: Inhibition of alpha4-beta1 lymphoma cell binding to CHO-VCAM-1 cells. It is filed as cell-based.
The target in experiment [2] is T2, Integrin alpha-4/beta-7 (Homo sapiens) (UniProt P13612+P26010). Kind of experiment: Ability to inhibit adhesion of alpha4-beta7 integrin expressing 38-beta7 lymphoma cells to chinese hamster ovary (CHO) cells stably transfected with MAdCAM-1. Format: cell-based. In a few lines:
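38-β7 lymphoma cells (α4β7+) labelled 30 min at 37 °C with 12 μg/mL H33342, then 8×10^5/mL in buffer with 1.0 mM Ca2+/Mg2+. Preincubated 10 min at 37 °C with peptide at 1 mg/mL final. Allowed to adhere 30 min at 37 °C to confluent MAdCAM-1-transfected CHO monolayers (seeded 24 h before). Nonadherent cells removed by inverse centrifugation. Result given as % of medium control, mean of two experiments.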

For experiment [3], the target named is T2, Integrin alpha-4/beta-7 (Homo sapiens). Kind of experiment: Inhibition of alpha4-beta7 lymphoma cell binding to CHO-VCAM-1 cells. Format: cell-based.
The test system of a further experiment is PBL. Briefly: Effect on human PBL cell binding to Laminin. It is filed as cell-based. A digest of the protocol:
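Human PBL labelled with H33342 (12 μg/mL, 30 min, 37 °C), resuspended at 8×10^5/mL with 1.0 mM Ca2+ and Mg2+. Peptides at 1 mg/mL final were preincubated with the cells for 10 min at 37 °C. Cells then adhered 30 min at 37 °C to plates coated 16 h at 4 °C with 2 μg/well laminin (pH 9.4 carbonate). Read-out is % of medium control, mean ± SD of ≥3 experiments.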

As a reminder, the IC50 is the concentration that inhibits the measured activity by half. Take `CC(C)C[C@H](NC(=O)c1cc2ccccc2cn1)C(=O)N[C@@H](CC(=O)O)C(=O)N[C@H](C(N)=O)[C@@H](C)O`: the concentration for half-maximal inhibition (IC50) against Integrin alpha-4/beta-7 was found to be 465 µM.
The same measure, in the same setting: under `CC(C)C[C@@H]1NC(=O)[C@H](Cc2ccccc2)NC(=O)[C@H]2CCCN2C(=O)[C@H](CC(=O)O)NC(=O)[C@H]([C@@H](C)O)NC(=O)[C@H](CC(=O)O)NC1=O` stands 163 µM.
`CC(C)C[C@@H]1NC(=O)[C@@H](Cc2ccccc2)NC(=O)[C@H]2CCCN2C(=O)[C@@H](C)NC(=O)[C@H]([C@@H](C)O)NC(=O)[C@@H](CC(=O)O)NC1=O`: the Adhesion in experiment [1] was 109%; in experiment [2] it was 7%; in experiment [3], 36%.
For `CC(C)C[C@@H]1NC(=O)[C@H](Cc2ccc(O)cc2)NC(=O)[C@H]2CCCN2C(=O)[C@H](CC(=O)O)NC(=O)[C@H]([C@@H](C)O)NC(=O)[C@H](CC(=O)O)NC1=O`, the IC50 against Integrin alpha-4/beta-7 was found to be 308 µM.
Turning to `CC(C)C[C@@H]1NC(=O)[C@@H](Cc2ccccc2)NC(=O)[C@H]2CCCN2C(=O)[C@@H](CC(=O)O)NC(=O)[C@H]([C@@H](C)O)NC(=O)[C@@H](CC(=O)O)NC1=O`, the Adhesion amounted to 72% in experiment [1], 3% in experiment [2], 95% with PBL and 38% in experiment [3].
For `CSCC[C@H]1NC(=O)[C@H]2CCCN2C(=O)[C@@H](CC(=O)O)NC(=O)[C@H]([C@@H](C)O)NC(=O)[C@@H](CC(=O)O)NC(=O)[C@H](CC(C)C)NC1=O` the same measures were 108%, 15%, 102% and 36%.
`CC(C)C[C@@H]1NC(=O)[C@H](Cc2ccccc2)NC(=O)[C@H]2CCCN2C(=O)[C@H](C)NC(=O)[C@H]([C@@H](C)O)NC(=O)[C@H](CC(=O)O)NC1=O` showed an IC50 at Integrin alpha-4/beta-7 of 292 µM.
Turning to `CC(C)C[C@@H]1NC(=O)[C@H](Cc2c[nH]cn2)NC(=O)[C@H]2CCCN2C(=O)[C@H](CC(=O)O)NC(=O)[C@H]([C@@H](C)O)NC(=O)[C@H](CC(=O)O)NC1=O`, the IC50 against Integrin alpha-4/beta-7 came to 301 µM.
In the case of `CC(C)C[C@@H]1NC(=O)[C@@H](Cc2ccc(O)cc2)NC(=O)[C@H]2CCCN2C(=O)[C@@H](CC(=O)O)NC(=O)[C@H]([C@@H](C)O)NC(=O)[C@@H](CC(=O)O)NC1=O`, the Adhesion in experiment [1] was determined as 78%; in experiment [2], 3%; with PBL, 111%; in experiment [3], 37%.
In turn, `CSCC[C@@H]1NC(=O)[C@H]2CCCN2C(=O)[C@H](CC(=O)O)NC(=O)[C@H]([C@@H](C)O)NC(=O)[C@H](CC(=O)O)NC(=O)[C@H](CC(C)C)NC1=O` registered an IC50 against Integrin alpha-4/beta-7 of 317 µM.
With `CC(C)C[C@@H]1NC(=O)[C@@H](Cc2c[nH]cn2)NC(=O)[C@H]2CCCN2C(=O)[C@@H](CC(=O)O)NC(=O)[C@H]([C@@H](C)O)NC(=O)[C@@H](CC(=O)O)NC1=O`, the Adhesion was found to be 74% in experiment [1], 9% in experiment [2], 114% with PBL and 27% in experiment [3].
